ChEMBL document CHEMBL1124337, “Structure-activity relationships in prazosin-related compounds. Effect of replacing a piperazine ring with an alkanediamine moiety on alpha 1-adrenoreceptor blocking activity” (J Med Chem, 1989)

Legend:
[1] = molecular target: T1, Adrenergic receptor alpha-2 (Rattus norvegicus, UniProt P22086+P19328+P22909); assay: Antagonist activity for Alpha-2 adrenergic receptor against clonidine in rat vas deferences; format: functional
T1 sequence (P22086 whole entry): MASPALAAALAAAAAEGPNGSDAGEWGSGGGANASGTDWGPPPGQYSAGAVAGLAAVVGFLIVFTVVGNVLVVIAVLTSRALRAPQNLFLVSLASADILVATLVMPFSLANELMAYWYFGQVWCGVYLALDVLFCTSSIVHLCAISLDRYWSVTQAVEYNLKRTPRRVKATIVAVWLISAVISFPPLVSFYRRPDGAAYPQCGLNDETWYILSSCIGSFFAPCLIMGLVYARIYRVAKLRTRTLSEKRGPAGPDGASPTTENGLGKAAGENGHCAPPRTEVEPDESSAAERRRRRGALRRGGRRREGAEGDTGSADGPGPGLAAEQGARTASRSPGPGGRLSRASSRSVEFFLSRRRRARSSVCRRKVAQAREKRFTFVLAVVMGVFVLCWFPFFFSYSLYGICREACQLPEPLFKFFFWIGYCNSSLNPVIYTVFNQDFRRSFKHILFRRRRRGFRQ
T1 sequence (P19328 whole entry): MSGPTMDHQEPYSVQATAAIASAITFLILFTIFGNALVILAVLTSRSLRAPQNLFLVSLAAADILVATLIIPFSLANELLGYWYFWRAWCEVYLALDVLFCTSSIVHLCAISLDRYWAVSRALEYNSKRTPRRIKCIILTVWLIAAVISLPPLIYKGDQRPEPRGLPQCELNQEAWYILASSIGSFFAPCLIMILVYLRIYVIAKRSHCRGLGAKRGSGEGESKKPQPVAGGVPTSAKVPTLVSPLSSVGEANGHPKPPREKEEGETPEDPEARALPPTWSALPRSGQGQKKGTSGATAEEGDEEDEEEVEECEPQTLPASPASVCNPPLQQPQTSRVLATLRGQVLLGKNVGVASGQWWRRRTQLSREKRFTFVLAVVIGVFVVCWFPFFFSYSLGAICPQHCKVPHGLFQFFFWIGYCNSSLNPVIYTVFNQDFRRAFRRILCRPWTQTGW
T1 sequence (P22909 whole entry): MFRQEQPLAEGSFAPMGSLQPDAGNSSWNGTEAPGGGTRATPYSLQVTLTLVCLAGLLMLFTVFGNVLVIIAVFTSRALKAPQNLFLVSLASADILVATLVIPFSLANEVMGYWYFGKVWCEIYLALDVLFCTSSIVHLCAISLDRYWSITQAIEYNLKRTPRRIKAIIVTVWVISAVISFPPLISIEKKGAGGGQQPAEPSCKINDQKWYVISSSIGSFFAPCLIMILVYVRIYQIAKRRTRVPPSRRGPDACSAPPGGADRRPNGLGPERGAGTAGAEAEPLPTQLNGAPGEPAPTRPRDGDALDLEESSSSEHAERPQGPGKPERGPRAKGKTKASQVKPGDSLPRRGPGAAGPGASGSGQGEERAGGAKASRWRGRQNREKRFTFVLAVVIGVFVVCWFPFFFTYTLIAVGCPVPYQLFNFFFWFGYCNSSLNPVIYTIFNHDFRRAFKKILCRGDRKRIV

[2] = molecular target: T2, Adrenergic receptor alpha-1 (Rattus norvegicus, UniProt P15823+P23944+P43140); assay: Antagonist activity for Alpha-1 adrenergic receptor against norepinephrine in rat vas deferences; format: functional
T2 sequence (P15823 whole entry): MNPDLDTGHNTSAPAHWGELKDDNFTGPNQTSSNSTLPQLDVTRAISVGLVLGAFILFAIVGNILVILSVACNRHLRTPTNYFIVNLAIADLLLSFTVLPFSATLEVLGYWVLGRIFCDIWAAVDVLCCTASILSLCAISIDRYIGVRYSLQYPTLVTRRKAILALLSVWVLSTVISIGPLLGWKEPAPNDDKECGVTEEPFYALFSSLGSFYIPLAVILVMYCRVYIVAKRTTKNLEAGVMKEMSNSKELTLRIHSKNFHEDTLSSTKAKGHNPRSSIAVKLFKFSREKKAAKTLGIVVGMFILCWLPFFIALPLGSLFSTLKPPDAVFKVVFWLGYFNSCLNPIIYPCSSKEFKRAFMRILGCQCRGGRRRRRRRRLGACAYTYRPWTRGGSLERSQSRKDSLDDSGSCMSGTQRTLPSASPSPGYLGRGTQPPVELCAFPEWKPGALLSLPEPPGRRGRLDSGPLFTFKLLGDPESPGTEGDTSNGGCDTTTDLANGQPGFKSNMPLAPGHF
T2 sequence (P23944 whole entry): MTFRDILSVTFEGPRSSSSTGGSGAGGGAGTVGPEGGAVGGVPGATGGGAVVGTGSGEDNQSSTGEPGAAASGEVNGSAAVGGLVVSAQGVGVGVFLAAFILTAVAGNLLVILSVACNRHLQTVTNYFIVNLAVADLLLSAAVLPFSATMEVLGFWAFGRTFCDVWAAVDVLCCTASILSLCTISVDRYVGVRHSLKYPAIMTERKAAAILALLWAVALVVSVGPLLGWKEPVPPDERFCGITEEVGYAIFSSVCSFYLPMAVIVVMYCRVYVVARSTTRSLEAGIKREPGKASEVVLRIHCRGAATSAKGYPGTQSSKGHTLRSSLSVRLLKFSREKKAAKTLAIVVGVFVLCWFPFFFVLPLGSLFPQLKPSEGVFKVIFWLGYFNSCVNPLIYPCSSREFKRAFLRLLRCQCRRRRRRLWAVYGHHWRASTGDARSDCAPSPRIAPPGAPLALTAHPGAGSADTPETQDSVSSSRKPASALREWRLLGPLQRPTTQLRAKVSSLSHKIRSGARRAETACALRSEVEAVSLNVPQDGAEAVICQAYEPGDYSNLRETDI
T2 sequence (P43140 whole entry): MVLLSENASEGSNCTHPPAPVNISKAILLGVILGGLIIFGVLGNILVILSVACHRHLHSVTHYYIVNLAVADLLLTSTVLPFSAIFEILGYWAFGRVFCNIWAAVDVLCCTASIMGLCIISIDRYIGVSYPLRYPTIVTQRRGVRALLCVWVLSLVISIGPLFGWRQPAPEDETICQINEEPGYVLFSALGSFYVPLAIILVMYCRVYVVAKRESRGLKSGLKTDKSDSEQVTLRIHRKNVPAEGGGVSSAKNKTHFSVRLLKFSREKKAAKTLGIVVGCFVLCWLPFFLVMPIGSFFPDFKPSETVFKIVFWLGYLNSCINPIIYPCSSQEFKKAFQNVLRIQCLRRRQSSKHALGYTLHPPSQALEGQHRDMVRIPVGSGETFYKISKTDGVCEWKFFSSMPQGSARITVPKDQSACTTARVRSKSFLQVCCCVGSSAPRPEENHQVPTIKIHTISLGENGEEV

[3] = molecular target: T1, Adrenergic receptor alpha-2; assay: Compound evaluated for antagonist activity to Alpha-2 adrenergic receptor in a competitive assay against clonidine in rat vas deferences; format: functional
Outline: (§1)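 Male albino rat (175–200 g) vas deferens in 20 mL Krebs baths containing propranolol 1 μM and cocaine 10 μM, loading tension 0.5–0.8 g. Field stimulation at 0.1 Hz, 3-ms pulses, fixed 10–35 V. After ≥1 h equilibration, a cumulative clonidine curve (twitch inhibition) was run, then 30 min antagonist and a second curve. Time-matched controls were run. pA2 came from Schild plots (slope constrained to −1), three antagonist concentrations ×5, or van Rossum for two concentrations.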

Rattus norvegicus = species on record: Rattus norvegicus; assay: Compound was tested for its effect in reducing the mean blood pressure after 2 min in male wistar rats; format: functional
Outline: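 Male Wistar rats (400–490 g) under equithesin (3 mL/kg, then 0.8 mL/kg ip, with supplements every 90–120 min). Dosing was a single pulse iv injection into the jugular vein of 100 μg/kg in 30 μL, flushed with 100 μL saline, after a vehicle-only control. Carotid mean arterial pressure was followed over time as % decrease, given as mean ± SE, with paired t test.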

[4] = molecular target: T1, Adrenergic receptor alpha-2; assay: Compound evaluated for antagonist activity to alpha-2 adrenergic receptor in a competitive assay against clonidine in rat vas deferences; format: functional; outline: as §1
[5] = molecular target: T2, Adrenergic receptor alpha-1; assay: Compound evaluated for antagonist activity to alpha-1 adrenergic receptor in a competitive assay against norepinephrine in rat vas deferences; format: functional
Outline: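 Epididymal portion (14 mm) of male albino rat (175–200 g) vas deferens in Krebs with propranolol 1 μM and cocaine 10 μM, tension 0.4 g, equilibrated ≥1 h. Cumulative norepinephrine contraction curves: the first was discarded and the second was the control. A third curve followed 30 min antagonist incubation. Responses were taken as % of control maximum, corrected by untreated time-controls. Dose ratios at EC50 (three concentrations ×5) gave Schild pA2 with slope constrained to −1.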

[6] = molecular target: Adrenergic receptor alpha-1 (Rattus norvegicus) (UniProt P15823+P23944+P43140); assay: Selectivity ratio is the antilog of the difference between pA2 at alpha-1 and alpha-2 adrenergic receptors
Outline: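 Ratio calculated as the antilog of the difference between the pA2 values from the norepinephrine (α1, epididymal vas deferens) and clonidine (α2, field-stimulated vas deferens) Schild analyses in rat tissue.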

pA2 [1]	pA2 [2]	SMILES	further results
5.76	8.17	COc1cc2nc(NCCCCCCN(C)C(=O)c3ccco3)nc(N)c2cc1OC	
	8.03	COc1cc2nc(N(C)CCNC(=O)c3ccco3)nc(N)c2cc1OC	pA2 [3]: 5.2
4.78	7.22	COc1cc2nc(NCCCCCCCCNC(=O)c3ccco3)nc(N)c2cc1OC	
6.68	8.83	COc1cc2nc(N(C)CCCCCN(C)C(=O)c3ccco3)nc(N)c2cc1OC	
6.84	8.93	COc1cc2nc(N(C)CCCCCCN(C)C(=O)c3ccco3)nc(N)c2cc1OC	Reduction (Rattus norvegicus): 57.5%
5.98	8.53	COc1cc2nc(N(C)CCCCCCNC(=O)c3ccco3)nc(N)c2cc1OC	
		COc1cc2nc(N3CCN(C(=O)c4ccco4)CC3)nc(N)c2cc1OC [PRAZOSIN]	Reduction (Rattus norvegicus): 38.5%
5.04	7.54	COc1cc2nc(NCCCCCCCNC(=O)c3ccco3)nc(N)c2cc1OC	
6.45	7.41	COc1cc2nc(N(C)CCCN(C)C(=O)c3ccco3)nc(N)c2cc1OC	
		COc1cc2nc(NCCCCNC(=O)c3ccco3)nc(N)c2cc1OC	pA2 [4]: 6.03; pA2 [5]: 8.25; Ratio [6]: 170
6.55	8.6	COc1cc2nc(N(C)CCCCCCCN(C)C(=O)c3ccco3)nc(N)c2cc1OC	
5.52	6.7	COc1cc2nc(N(C)CCN(C)C(=O)c3ccco3)nc(N)c2cc1OC	
		COc1cc2nc(NCCCCCNC(=O)c3ccco3)nc(N)c2cc1OC	pA2 [4]: 5.01; pA2 [5]: 7.72; Ratio [6]: 513
		COc1cc2nc(NCCCNC(=O)c3ccco3)nc(N)c2cc1OC	pA2 [4]: 5.99; pA2 [5]: 8.01; Ratio [6]: 105
6.31	8.1	COc1cc2nc(N(C)CCCCCCCCN(C)C(=O)c3ccco3)nc(N)c2cc1OC	
5.37	8.28	COc1cc2nc(NCCNC(=O)c3ccco3)nc(N)c2cc1OC	
		COc1cc2nc(NCCCCCCNC(=O)c3ccco3)nc(N)c2cc1OC	pA2 [4]: 4.51; pA2 [5]: 7.88; Ratio [6]: 2340
6.5	8.15	COc1cc2nc(N(C)CCCCN(C)C(=O)c3ccco3)nc(N)c2cc1OC	
